Data published in ChEMBL document CHEMBL4339192, “De Novo Designed Amphipathic α-Helical Antimicrobial Peptides Incorporating Dab and Dap Residues on the Polar Face To Treat the Gram-Negative Pathogen, Acinetobacter baumannii” (J Med Chem, 2019).
Values after ≈ are worked out from the molar mass of the structure shown. Where a SMILES comes first, the peptide text is derived from it. [ ]: non-standard residue; d: D form. Dap = NC[C@H](N)C(=O)O

Columns and labels:
Acinetobacter baumannii [1] = assay: Antibacterial activity against Acinetobacter baumannii 649 measured after 24 hrs in presence of 25% human serum by microtiter dilution method; type: functional; details: Acinetobacter baumannii, 649, 24 h
In short: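 Blood strain 649 was tested by MH broth microdilution with and without 25% (v/v) human serum added to the medium. The test used a final inoculum of 5 × 10^5 cfu/mL and incubation at 37 °C. The ratio is the MIC in serum over the MIC in MH alone.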

[2] = Therapeutic index, ratio of HC50 for human RBC to MIC for polymyxin B/colistin-resistant Acinetobacter baumannii M89963; type: toxicity; details: human red blood cells, read-out: TI
In short: (§1)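 T.I. = HC50/MIC. For HC50, peptide (quantified by amino acid analysis) was two-fold serially diluted over 12 concentrations up to 1000 μg/mL. It was incubated with 1% fresh human erythrocytes in PBS, pH 7.4, for 18 h at 37 °C. After 800g centrifugation, hemoglobin was read at 570 nm against water (100%) and no-peptide (0%) controls. HC50 came from a lysis-versus-concentration plot, average of 3 replicates.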

Acinetobacter baumannii [3] = assay: Antibacterial activity against Acinetobacter baumannii 649 measured after 24 hrs by microtiter dilution method; type: functional; details: Acinetobacter baumannii, 649, 24 h
In short: (§2)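 Broth microdilution in Mueller-Hinton (MH) medium. […] Plates were incubated 24 h at 37 °C. MIC was the lowest peptide concentration that inhibited growth, based on three sets of replicates.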

[4] = Therapeutic index, ratio of HC50 for human RBC to MIC for polymyxin B/colistin-resistant Acinetobacter baumannii M89955; type: toxicity; details: human red blood cells, read-out: TI; in short: as §1
[5] = Therapeutic index, ratio of HC50 for human RBC to MIC for polymyxin B/colistin-resistant Acinetobacter baumannii M89953; type: toxicity; details: human red blood cells, read-out: TI; in short: as §1
[6] = Therapeutic index, ratio of HC50 for human RBC to MIC for polymyxin B/colistin-resistant Acinetobacter baumannii M89951; type: toxicity; details: human red blood cells, read-out: TI; in short: as §1
[7] = Therapeutic index, ratio of HC50 for human RBC to MIC for polymyxin B/colistin-resistant Acinetobacter baumannii M89952; type: toxicity; details: human red blood cells, read-out: TI; in short: as §1
[8] = Therapeutic index, ratio of HC50 for human RBC to MIC for polymyxin B/colistin-resistant Acinetobacter baumannii M89949; type: toxicity; details: human red blood cells, read-out: TI; in short: as §1
[9] = Hemolytic activity against human RBC measured after 18 hrs by spectrophotometric method; type: ADME, cell-based, Erythrocyte; details: human red blood cells (erythrocytes)
In short: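 Peptide (amount by amino acid analysis), two-fold serial dilutions at 12 concentrations up to 1000 μg/mL, with 1% human erythrocytes in PBS pH 7.4, 37 °C, 18 h. Unlysed cells removed by centrifugation (800g); hemoglobin read at 570 nm. Water-lysed cells = 100%, no-peptide cells = 0%. HC50 from plot of % lysis vs concentration (μM), average of 3 replicates.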

[10] = Therapeutic index, ratio of HC50 for human RBC to MIC for polymyxin B/colistin-resistant Acinetobacter baumannii M89941; type: toxicity; details: human red blood cells, read-out: TI; in short: as §1
Acinetobacter baumannii [11] = assay: Antibacterial activity against Acinetobacter baumannii isolate 1001611 measured after 24 hrs by microtiter dilution method; type: functional; details: isolate 1001611, 24 h; in short: as §2
Acinetobacter baumannii [12] = assay: Antibacterial activity against Acinetobacter baumannii isolate 1007660 measured after 24 hrs by microtiter dilution method; type: functional; details: isolate 1007660, 24 h; in short: as §2
Acinetobacter baumannii [13] = assay: Antibacterial activity against Acinetobacter baumannii isolate 1021371 measured after 24 hrs by microtiter dilution method; type: functional; details: isolate 1021371, 24 h; in short: as §2
Acinetobacter baumannii [14] = assay: Antibacterial activity against Acinetobacter baumannii isolate 952654 measured after 24 hrs by microtiter dilution method; type: functional; details: isolate 952654, 24 h; in short: as §2
Acinetobacter baumannii [15] = assay: Antibacterial activity against Acinetobacter baumannii isolate 9383370 measured after 24 hrs by microtiter dilution method; type: functional; details: isolate 9383370, 24 h; in short: as §2
Acinetobacter baumannii [16] = assay: Antibacterial activity against Acinetobacter baumannii isolate 961997 measured after 24 hrs by microtiter dilution method; type: functional; details: isolate 961997, 24 h; in short: as §2
Acinetobacter baumannii [17] = assay: Antibacterial activity against Acinetobacter baumannii isolate 1002956 measured after 24 hrs by microtiter dilution method; type: functional; details: isolate 1002956, 24 h; in short: as §2
Acinetobacter baumannii [18] = assay: Antibacterial activity against Acinetobacter baumannii isolate 977751 measured after 24 hrs by microtiter dilution method; type: functional; details: isolate 977751, 24 h; in short: as §2
Acinetobacter baumannii [19] = assay: Antibacterial activity against Acinetobacter baumannii isolate 1035166 measured after 24 hrs by microtiter dilution method; type: functional; details: isolate 1035166, 24 h; in short: as §2
Acinetobacter baumannii [20] = assay: Antibacterial activity against Acinetobacter baumannii isolate 1010282 measured after 24 hrs by microtiter dilution method; type: functional; details: isolate 1010282, 24 h; in short: as §2
Acinetobacter baumannii [21] = assay: Antibacterial activity against Acinetobacter baumannii isolate 1010245 measured after 24 hrs by microtiter dilution method; type: functional; details: isolate 1010245, 24 h; in short: as §2
Acinetobacter baumannii [22] = assay: Antibacterial activity against Acinetobacter baumannii isolate 1017395 measured after 24 hrs by microtiter dilution method; type: functional; details: isolate 1017395, 24 h; in short: as §2
Acinetobacter baumannii [23] = assay: Antibacterial activity against Acinetobacter baumannii isolate 968886 measured after 24 hrs by microtiter dilution method; type: functional; details: isolate 968886, 24 h; in short: as §2
Acinetobacter baumannii [24] = assay: Antibacterial activity against Acinetobacter baumannii isolate 964304 measured after 24 hrs by microtiter dilution method; type: functional; details: isolate 964304, 24 h; in short: as §2
Acinetobacter baumannii [25] = assay: Antibacterial activity against Acinetobacter baumannii isolate 963659 measured after 24 hrs by microtiter dilution method; type: functional; details: isolate 963659, 24 h; in short: as §2
Acinetobacter baumannii [26] = assay: Antibacterial activity against Acinetobacter baumannii isolate 963618 measured after 24 hrs by microtiter dilution method; type: functional; details: isolate 963618, 24 h; in short: as §2
Acinetobacter baumannii [27] = assay: Antibacterial activity against Acinetobacter baumannii isolate 1018887 measured after 24 hrs by microtiter dilution method; type: functional; details: isolate 1018887, 24 h; in short: as §2
Acinetobacter baumannii [28] = assay: Antibacterial activity against Acinetobacter baumannii isolate 1035794 measured after 24 hrs by microtiter dilution method; type: functional; details: isolate 1035794, 24 h; in short: as §2
Acinetobacter baumannii [29] = assay: Antibacterial activity against Acinetobacter baumannii isolate 981650 measured after 24 hrs by microtiter dilution method; type: functional; details: isolate 981650, 24 h; in short: as §2
Acinetobacter baumannii [30] = assay: Antibacterial activity against Acinetobacter baumannii isolate 965463 measured after 24 hrs by microtiter dilution method; type: functional; details: isolate 965463, 24 h; in short: as §2
Acinetobacter baumannii [31] = assay: Antibacterial activity against polymyxin B/colistin-resistant Acinetobacter baumannii M89963 measured after 24 hrs by microtiter dilution method; type: functional; details: M89963, 24 h; in short: as §2
Acinetobacter baumannii [32] = assay: Antibacterial activity against polymyxin B/colistin-resistant Acinetobacter baumannii M89955 measured after 24 hrs by microtiter dilution method; type: functional; details: M89955, 24 h; in short: as §2
Acinetobacter baumannii [33] = assay: Antibacterial activity against polymyxin B/colistin-resistant Acinetobacter baumannii M89953 measured after 24 hrs by microtiter dilution method; type: functional; details: M89953, 24 h; in short: as §2
Acinetobacter baumannii [34] = assay: Antibacterial activity against polymyxin B/colistin-resistant Acinetobacter baumannii M89952 measured after 24 hrs by microtiter dilution method; type: functional; details: M89952, 24 h; in short: as §2
Acinetobacter baumannii [35] = assay: Antibacterial activity against polymyxin B/colistin-resistant Acinetobacter baumannii M89951 measured after 24 hrs by microtiter dilution method; type: functional; details: M89951, 24 h; in short: as §2
Acinetobacter baumannii [36] = assay: Antibacterial activity against polymyxin B/colistin-resistant Acinetobacter baumannii M89949 measured after 24 hrs by microtiter dilution method; type: functional; details: M89949, 24 h; in short: as §2
Acinetobacter baumannii [37] = assay: Antibacterial activity against polymyxin B/colistin-resistant Acinetobacter baumannii M89941 measured after 24 hrs by microtiter dilution method; type: functional; details: M89941, 24 h; in short: as §2

In the case of `CC(=O)N[C@H](CCCCN)C(=O)N[C@H](CC(C)C)C(=O)N[C@@H](CN)C(=O)N[C@H](CO)C(=O)N[C@H](CC(C)C)C(=O)N[C@H](CC(C)C)C(=O)N[C@@H](CN)C(=O)N[C@@H](C(=O)N[C@H](CC(C)C)C(=O)N[C@H](CO)C(=O)N[C@@H](CN)C(=O)N[C@H](C)C(=O)N[C@H](CCCCN)C(=O)N[C@H](C)C(=O)N[C@H](C)C(=O)N[C@H](CCCCN)C(=O)N[C@H](CC(C)C)C(=O)N[C@@H](CN)C(=O)N[C@@H](C(=O)N[C@H](CC(C)C)C(=O)N[C@H](CC(C)C)C(=O)N[C@@H](CN)C(=O)N[C@H](C)C(=O)N[C@H](CC(C)C)C(=O)N[C@H](CO)C(=O)N[C@@H](CN)C(N)=O)[C@H](C)O)[C@H](C)O` (Ac-[dK][dL][Dap][dS][dL][dL][Dap][dT][dL][dS][Dap][dA][dK][dA][dA][dK][dL][Dap][dT][dL][dL][Dap][dA][dL][dS][Dap]-NH2), the MIC (Acinetobacter baumannii [1]) was 3 µM, the selectivity ratio [2] was over 957 and the MIC (Acinetobacter baumannii [3]) was 0.8 µM (≈ 2.09 µg/mL). It also gave a selectivity ratio [4] of over 957, a selectivity ratio [5] of over 957 and a selectivity ratio [6] of over 957. The selectivity ratio [7] was over 957, the selectivity ratio [8] was over 957 and the HC50 at 18 h [9] was over 1.15 mM. For the same compound, the selectivity ratio [10] was over 957, the MIC (Acinetobacter baumannii [11]) was 0.4 µM (≈ 1.05 µg/mL) and the MIC (Acinetobacter baumannii [12]) was 0.8 µM (≈ 2.09 µg/mL). It also gave an MIC (Acinetobacter baumannii [13]) of 1.5 µM (≈ 3.92 µg/mL), an MIC (Acinetobacter baumannii [14]) of 1.5 µM (≈ 3.92 µg/mL) and an MIC (Acinetobacter baumannii [15]) of 0.8 µM (≈ 2.09 µg/mL). It also gave an MIC (Acinetobacter baumannii [16]) of 1.5 µM (≈ 3.92 µg/mL), an MIC (Acinetobacter baumannii [17]) of 0.8 µM (≈ 2.09 µg/mL) and an MIC (Acinetobacter baumannii [18]) of 0.8 µM (≈ 2.09 µg/mL). It also gave an MIC (Acinetobacter baumannii [19]) of 0.8 µM (≈ 2.09 µg/mL), an MIC (Acinetobacter baumannii [20]) of 0.8 µM (≈ 2.09 µg/mL) and an MIC (Acinetobacter baumannii [21]) of 0.8 µM (≈ 2.09 µg/mL). It also gave an MIC (Acinetobacter baumannii [22]) of 1.5 µM (≈ 3.92 µg/mL), an MIC (Acinetobacter baumannii [23]) of 1.5 µM (≈ 3.92 µg/mL) and an MIC (Acinetobacter baumannii [24]) of 1.5 µM (≈ 3.92 µg/mL). The MIC (Acinetobacter baumannii [25]) was 1.5 µM (≈ 3.92 µg/mL), the MIC (Acinetobacter baumannii [26]) was 0.8 µM (≈ 2.09 µg/mL) and the MIC (Acinetobacter baumannii [27]) was 0.8 µM (≈ 2.09 µg/mL). The MIC (Acinetobacter baumannii [28]) was 0.8 µM (≈ 2.09 µg/mL), the MIC (Acinetobacter baumannii [29]) was 0.8 µM (≈ 2.09 µg/mL) and the MIC (Acinetobacter baumannii [30]) was 1.5 µM (≈ 3.92 µg/mL). It also gave an MIC (Acinetobacter baumannii [31]) of 1.5 µM (≈ 3.92 µg/mL), an MIC (Acinetobacter baumannii [32]) of 0.8 µM (≈ 2.09 µg/mL) and an MIC (Acinetobacter baumannii [33]) of 3 µM (≈ 7.84 µg/mL). For the same compound, the MIC (Acinetobacter baumannii [34]) was 0.8 µM (≈ 2.09 µg/mL), the MIC (Acinetobacter baumannii [35]) was 3 µM (≈ 7.84 µg/mL) and the MIC (Acinetobacter baumannii [36]) was 0.8 µM (≈ 2.09 µg/mL). It also gave an MIC (Acinetobacter baumannii [37]) of 0.8 µM (≈ 2.09 µg/mL).
